# Source: PubChem (Johns Hopkins Ion Channel Center)
# Only some compounds are listed: those with a hit (about 3.5% of all), similar ones and a draw of the others.
# MrgX1 ag: agonists of human MrgX1 receptor, primary screen, HEK293 cells, Fluo-4 calcium flux; Mas-related G-protein coupled receptor member X1 (Homo sapiens), Q96LB2; Fluo-4 calcium fluorescence, agonist mode; hits give high values; B-score at 10 µM; 310,000 tested, 0.44% active; AID 588627, 2011;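 active = calcium response B-score plate-corrected fluorescence ratio at least 3 library SD, with starting fluorescence B-score inside 5 SD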
# Target sequence (Q96LB2 whole entry, looked up): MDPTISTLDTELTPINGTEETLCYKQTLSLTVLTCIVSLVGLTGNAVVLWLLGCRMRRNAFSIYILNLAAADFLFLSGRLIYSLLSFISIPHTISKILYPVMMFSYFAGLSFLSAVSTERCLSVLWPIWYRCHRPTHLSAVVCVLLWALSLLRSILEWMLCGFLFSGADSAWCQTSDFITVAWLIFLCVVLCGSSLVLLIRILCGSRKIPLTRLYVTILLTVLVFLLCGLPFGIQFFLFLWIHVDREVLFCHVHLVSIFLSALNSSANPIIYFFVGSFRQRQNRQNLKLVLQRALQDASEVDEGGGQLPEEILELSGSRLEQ
#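 times = overnight plating, then 30 min 37 °C plus 30 min room-temperature dye loading | assay system = stable human MrgX1 HEK293 cell line | input = fifteen thousand cells per well | signal = kinetic calcium dye fluorescence, Fluo-4 NW | dosing = compound delivered in addition one of three | read-out = B-scored fluorescence response ratio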
# MrgX1 allo act: positive allosteric modulators of MrgX1, primary screen, HEK293 cells, Fluo-4 calcium flux | Mas-related G-protein coupled receptor member X1 (Homo sapiens), Q96LB2 | AID 588675, 2011 | FDSS; hits give high values | 310,000 tested, 0.63% active | B-score at 10 µM;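 active = plate-corrected calcium response at least 3 library SD above typical, normal starting fluorescence, not activating the receptor alone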;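 also: compound read alongside a low EC10 to EC30 dose of BAM8-22 agonist; peak minus trough fluorescence over baseline measured at the second addition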
# RGS4 block: RGS4 inhibitors, primary screen, cell-based, HEK293 M3R inducible RGS4, calcium flux; Regulator of G-protein signaling 4 (Homo sapiens), P49798; Fluo-4 calcium flux; hits give high values; triggered by carbachol at its EC20; B-score at 10 µM; 310,000 tested, 0.45% active; AID 463165, 2010;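 active = B-score, a plate-corrected calcium signal, over three deviations above library mean, with baseline fluorescence within five deviations of library mean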;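 also: RGS4 expression induced by doxycycline in cells with stable M3 receptor; B-score is computed from the integrated fluorescence ratio over baseline after carbachol; higher B-score means a larger calcium signal and so more RGS4 inhibition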
# Target sequence (P49798 whole entry, looked up): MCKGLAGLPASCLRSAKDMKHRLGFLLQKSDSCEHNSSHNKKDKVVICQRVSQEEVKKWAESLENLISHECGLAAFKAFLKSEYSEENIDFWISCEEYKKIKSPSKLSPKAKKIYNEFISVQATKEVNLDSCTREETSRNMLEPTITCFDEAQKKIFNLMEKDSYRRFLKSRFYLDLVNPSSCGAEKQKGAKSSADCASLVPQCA
# RGS4 pot: RGS4 potentiators or activators, primary screen, cell-based, HEK293 M3R inducible RGS4, calcium flux; B-score at 10 µM; carbachol calcium flux Fluo4; hits give low values; 310,000 tested, 0.92% active;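 active = B-score of the integrated calcium signal more than 4 SD below the library mean, with starting fluorescence not abnormally high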;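 also: negative B-score means reduced calcium response which marks RGS4 activation or potentiation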
#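 Reagent: ECmax carbachol challenge; Test system: M3R-expressing HEK293 line, RGS4 induced by doxycycline; Schedule: overnight RGS4 induction, 30 min dye load 37 °C, 20 min compound RT; Detection: calcium dye Fluo4 fluorescence; Read-out: Agonist-evoked peak-minus-minimum fluorescence over baseline, integrated ratio, B score.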
# MrgX1 antag: antagonists of human MrgX1 receptor, primary screen, HEK293 cells, Fluo-4 calcium flux. Mas-related G-protein coupled receptor member X1 (Homo sapiens), Q96LB2. BAM8-22 antagonism; hits give low values. B-score at 10 µM. 310,000 tested, 1.3% active;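 active = calcium-response B-score plate-corrected more than 3 library SD below zero, starting fluorescence within 5 deviations, no agonist response on first addition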;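 also: peak minus trough fluorescence over baseline after final BAM8-22 challenge near maximal dose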
# RGS4 block valid: enhanced carbachol calcium response, M3R/RGS4 cells, RGS4 inhibitor project, cell-based, validation screen, HEK293 M3R/RGS4, calcium flux | calcium response, % at 10 µM | 1,700 tested, 65% active | carbachol calcium Fluo-4 fluorescence; carbachol added at its EC20; 0 = buffer wells, 100 = carbachol control | shares compounds with RGS4 block | AID 492999, 2010;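 active = duplicate-averaged calcium response above the buffer-only control mean plus 5 SD of those controls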;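 also: integrated fluorescence ratio F max minus min over baseline F0; higher response in RGS4-induced cells means RGS4 inhibition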
# M3R Ca ctr: carbachol calcium response in non-induced M3R cells, confirmation, counter-screen for RGS4 inhibitor project, cell-based, HEK293 M3R; 1,900 tested, 20% active; carbachol calcium Fluo-4; submaximal (EC20) carbachol stimulus; buffer wells 0%, carbachol control wells 100%; shares compounds with RGS4 block; activity (percent), % at 10 µM; call rule not given here;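 also: RGS4 induction absent so cells express M3R without RGS4; higher means more calcium signal and flags a non-specific hit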
# RGS4 inh ctr2: signal in non-induced cells without carbachol, RGS4 inhibitor counter-screen; 1,900 tested, 22% active; calcium response (agonist-mode artifact), % at 10 µM; shares compounds with RGS4 block; HEK293 M3R/RGS4 non-induced, Fluo-4 calcium, no carbachol; normalised: buffer wells 0%, carbachol wells 100%;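 active = duplicate-averaged calcium rise in uninduced cells above buffer wells' mean plus 5 SD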
# Starred values were filed as active, the others as inactive; i = inactive; / = not tested or not shown.
SMILES,MrgX1 ag,MrgX1 allo act,RGS4 block,RGS4 pot,MrgX1 antag,RGS4 block valid,M3R Ca ctr,RGS4 inh ctr2
COc1ccccc1NC(=O)COC(=O)COc1cccc2c1OC(C)(C)C2,i,i,i,i,i,/,/,/
O=C(O)c1ccc(/C=N/NC(=O)c2cc(-c3ccc4c5c(cccc35)CC4)n[nH]2)cc1,i,i,i,i,i,/,/,/
COc1cccc(C2C(C(C)=O)=C(O)C(=O)N2CCc2c[nH]c3ccccc23)c1 (stereo not drawn),i,i,i,i,i,/,/,/
CCCCCCOc1ccc(N2C(=O)CC(S/C(N)=N/N=C(\C)c3cccs3)C2=O)cc1 (stereo not drawn),i,i,7.5*,i,i,i,i,i
Cc1cc(C(=O)Nc2sc(C)c(C)c2C#N)c(C)o1,i,i,7.46*,i,i,12.0%*,i,10.5%*
CC(c1ccccc1)N1C(=O)/C(=C/c2ccncc2)SC1=S (stereo not drawn),i,i,7.04*,i,i,6.5%*,33.5%*,i
CCCC12CN3CC(C)(CN(C1)C3c1ccco1)C2=O (stereo not drawn),i,i,i,i,i,/,/,/
COC(=O)c1sc(N2C(=O)C(=O)/C(=C(/O)c3ccccc3)C2c2ccco2)nc1C (stereo not drawn),i,i,i,i,i,i,i,i
COc1ccc2c(c1)Cc1sc(NC(=O)c3ccco3)nc1-2,i,i,i,i,i,/,i,i
C=CCN1C(=O)/C(=C/c2ccc(-c3ccc(F)cc3)o2)SC1=S,i,i,14.3*,i,-5.6*,33.5%*,i,59.5%*
O=C(NN=C1CCCC1)c1[nH]c2ccc(Br)cc2c1-c1ccccc1,i,i,13.3*,i,i,16.5%*,i,i
S=C(Nc1ccccc1Cl)Nc1ccc(Cl)cc1Cl,i,i,i,i,i,/,/,/
Cc1ccc(C(=O)c2ccc([N+](=O)[O-])cc2)cc1,i,i,i,i,i,/,/,/
Cc1cc(=O)[nH]n(CCO)c1=O,i,i,i,i,i,/,/,/
O=C(Nc1ccc2c(c1)OCCO2)c1c[nH]c(=O)n(-c2ccc(F)c(Cl)c2)c1=O,i,i,i,i,i,/,/,/
COc1cnc(-c2ccccn2)nc1Oc1ccc(Cl)c2ccccc12,i,i,10.4*,i,i,16.5%*,i,i
CCC(=O)OCCNc1cc(Sc2nccn2C)c2nonc2c1[N+](=O)[O-],i,i,i,i,i,/,i,i
Cc1ccc(N2C(=O)[C@@H]3C(C(=O)C(c4ccccc4)c4ccccc4)=NN[C@@H]3C2=O)cc1,i,i,7.19*,i,i,29.0%*,101.5%*,i
CCCCOc1ccc(CSc2nnc(C)n2N)cc1[N+](=O)[O-],i,i,i,i,i,/,/,/
Cc1cc2cc(C=C(C#N)C#N)c(Cl)nc2cc1C,36*,i,5.89*,i,i,14.0%*,i,25.0%*
O=C1[C@H]2[C@@H](C(=O)N1c1cc(Cl)cc(Cl)c1)[C@]1(C(=O)Nc3ccccc31)N1CCC[C@@H]21,i,i,5.16*,i,i,i,i,i
O=C(O)/C=C/c1cn(-c2ccccc2)nc1-c1cccc([N+](=O)[O-])c1,i,i,i,i,i,/,/,/
O=C(CSCC(=O)N1CCCCC1)Nc1nc(-c2ccc(Cl)s2)cs1,i,i,9.34*,i,i,i,i,i
CC1(C)CC(=O)C(C(C2=C(O)CC(C)(C)CC2=O)c2ccco2)C(=O)C1 (stereo not drawn),i,i,6.99*,i,i,21.5%*,i,i
Cc1ccc(N(C)C(=O)c2cnn(-c3ccccc3)c2C)c(C)c1,i,i,i,i,i,/,/,/
SMILES,MrgX1 ag,MrgX1 allo act,RGS4 block,RGS4 pot,MrgX1 antag,RGS4 block valid,M3R Ca ctr,RGS4 inh ctr2
COc1cc(CNCc2ccc(C)cc2)cc(OC)c1OC,i,i,i,i,i,/,/,/
Cc1cc(C)c(S(=O)(=O)NCc2nc3nc(C)cc(C)n3n2)c(C)c1,i,i,i,i,i,/,/,/
CCOc1ccc(-c2c(C(=O)N/N=C/c3ccc(C)cc3)nnn2-c2nonc2N)cc1,i,i,i,i,i,i,i,i
CCC1(CC)Cc2ccccc2C(=O)N1,i,i,i,i,i,/,/,/
CCN1C(=O)c2cccc3c(NC(=O)c4ccc(OC)c(OC)c4)ccc1c23,i,i,i,i,i,/,/,/
Cc1cccc(Cn2c(-c3ccc[nH]c3=O)nc3ccccc32)c1,i,i,i,i,i,/,/,/
Cc1nnc(SCC(=O)N(C)C2CCCCC2)s1,i,i,i,i,i,/,/,/
Cc1c(OCC(=O)N[C@@H](CSCc2ccccc2)C(=O)O)ccc2c3c(c(=O)oc12)CCC3,/,/,4.9*,i,/,i,i,i
O=CC1=C(c2ccccc2)Oc2ccccc2O1,i,i,10.2*,i,i,19.0%*,39.5%*,i
O=C(O)c1ccc2c(=O)n3c(nc2c1)/C(=C/c1ccc(Cl)c(Cl)c1)CC3,i,i,15.7*,i,i,29.5%*,i,i
N#C/C(=C\c1ccccc1OCc1ccc(C(=O)O)cc1)C(=O)Nc1ccc(O)cc1,i,i,6.91*,i,i,13.5%*,i,i
CC(C)N1CCc2c(sc(NC(=O)c3nc4ccccc4s3)c2C(N)=O)C1,i,i,i,i,i,/,/,/
Cc1cc(C)c2nc(N3CCCC(C(=O)NC4CCCC4)C3)sc2c1 (stereo not drawn),i,i,i,i,i,/,/,/
